Test results published in ChEMBL document CHEMBL3593190, “Triterpenoids with Promoting Effects on the Differentiation of PC12 Cells from the Steamed Roots of Panax notoginseng” (J Nat Prod, 2015).

Columns and labels:
A549 = assay: Cytotoxicity against human A549 cells; format: functional, cell-based
SW480 = assay: Cytotoxicity against human SW480 cells; format: functional, cell-based
PC-12 = assay: Neurotrophic activity in rat PC12 cells assessed as stimulation of NGF-induced neurite outgrowth at 10 uM after 72 hrs by phase-contrast microscopic analysis relative to control; format: functional
How it was run: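 PC12 cells kept in F12 with 12.5% horse serum and 2.5% FBS at 37 °C, 5% CO2, then seeded at 5 × 10^4 cells/mL on poly-L-lysine. After 24 h, medium switched to 10 μM compound (DMSO, final 0.05%) plus 5 ng/mL NGF; controls: no NGF, 5 ng/mL or 50 ng/mL NGF. After 72 h, phase-contrast scoring: neurite ≥ soma diameter; % neurite-bearing cells, ≥100 cells/view, 5 views/well.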

[1] = Cytotoxicity against human […] cells; format: functional, cell-based
HL-60 = assay: Cytotoxicity against human HL60 cells; format: functional, cell-based
MCF7 = assay: Cytotoxicity against human MCF7 cells; format: functional, cell-based
Human alphaherpesvirus 1 = assay: Antiviral activity against HSV1; format: functional, organism-based
Human alphaherpesvirus 2 = assay: Antiviral activity against HSV2; format: functional, organism-based

Structure (SMILES)	IC50 (A549) [µM]	IC50 (SW480) [µM]	Activity (PC-12) [%]	IC50 [1] [µM]	IC50 (HL-60) [µM]	IC50 (MCF7) [µM]	EC50 (Human alphaherpesvirus 1) [µM]	EC50 (Human alphaherpesvirus 2) [µM]
CC(C)=CCC[C@@](C)(O)[C@H]1CC[C@]2(C)[C@@H]1[C@H](O)C[C@@H]1[C@@]3(C)CC[C@H](O[C@@H]4O[C@H](CO)[C@@H](O)[C@H](O)[C@H]4O[C@@H]4O[C@H](CO)[C@@H](O)[C@H](O)[C@H]4O)C(C)(C)[C@@H]3CC[C@]12C	> 10	> 10	9.5	> 10	> 10	> 10	–	–
CC(C)(O)[C@@H](O)/C=C/[C@](C)(O)[C@H]1CC[C@]2(C)[C@@H]1[C@H](O)C[C@@H]1[C@@]3(C)CC[C@H](O[C@@H]4O[C@H](CO)[C@@H](O)[C@H](O)[C@H]4O[C@@H]4O[C@H](CO)[C@@H](O)[C@H](O)[C@H]4O)C(C)(C)[C@@H]3CC[C@]12C	> 10	> 10	8.2	> 10	> 10	> 10	–	–
CC(C)(O)[C@H](O)/C=C/[C@](C)(O)[C@H]1CC[C@]2(C)[C@@H]1[C@H](O)C[C@@H]1[C@@]3(C)CC[C@H](O[C@@H]4O[C@H](CO)[C@@H](O)[C@@H](O)[C@H]4O[C@@H]4O[C@H](CO)[C@@H](O)[C@H](O)[C@H]4O)C(C)(C)[C@@H]3CC[C@]12C	> 10	> 10	10.8	> 10	> 10	> 10	–	–
C/C(=C\[C@@H](O)[C@H](O)C(C)(C)O)[C@H]1CC[C@]2(C)[C@@H]1[C@H](O)C[C@@H]1[C@@]3(C)CC[C@H](O)C(C)(C)[C@@H]3[C@@H](O[C@@H]3O[C@H](CO)[C@@H](O)[C@H](O)[C@H]3O)C[C@]12C	> 10	> 10	9.9	> 10	> 10	> 10	–	–
C/C(=C/[C@H](O)[C@@H](O)C(C)(C)O)[C@H]1CC[C@]2(C)[C@@H]1[C@H](O)C[C@@H]1[C@@]3(C)CC[C@H](O)C(C)(C)[C@@H]3[C@@H](O[C@@H]3O[C@H](CO)[C@@H](O)[C@H](O)[C@H]3O)C[C@]12C	> 10	> 10	11.4	> 10	> 10	> 10	–	–
C/C(=C/[C@@H](O)[C@H](O)C(C)(C)O)[C@H]1CC[C@]2(C)[C@@H]1[C@H](O)C[C@@H]1[C@@]3(C)CC[C@H](O)C(C)(C)[C@@H]3[C@@H](O[C@@H]3O[C@H](CO)[C@@H](O)[C@H](O)[C@H]3O)C[C@]12C	> 10	> 10	10.9	> 10	> 10	> 10	–	–
CO[C@@H](/C=C(\C)[C@H]1CC[C@]2(C)[C@@H]1[C@H](O)C[C@@H]1[C@@]3(C)CC[C@H](O)C(C)(C)[C@@H]3[C@@H](O[C@@H]3O[C@H](CO)[C@@H](O)[C@H](O)[C@H]3O)C[C@]12C)[C@@H]1OC1(C)C	> 10	> 10	11.6	> 10	> 10	> 10	–	–
CO[C@@H](/C=C(\C)[C@H]1CC[C@]2(C)[C@@H]1[C@H](O)C[C@@H]1[C@@]3(C)CC[C@H](O[C@@H]4O[C@H](CO)[C@@H](O)[C@H](O)[C@H]4O[C@@H]4O[C@H](CO)[C@@H](O)[C@H](O)[C@H]4O)C(C)(C)[C@@H]3CC[C@]12C)[C@@H]1OC1(C)C	> 10	> 10	11.4	> 10	> 10	> 10	–	–
C/C(=C\C[C@H](O)C(C)(C)O)[C@H]1CC[C@]2(C)[C@@H]1[C@H](O)C[C@@H]1[C@@]3(C)CC[C@H](O)C(C)(C)[C@@H]3[C@@H](O[C@@H]3O[C@H](CO)[C@@H](O)[C@H](O)[C@H]3O)C[C@]12C	> 10	> 10	9.3	> 10	> 10	> 10	–	–
CC(C)=CCC[C@@](C)(O)[C@H]1CC[C@]2(C)[C@@H]1[C@H](O)C[C@@H]1[C@@]3(C)CC[C@H](O)C(C)(C)[C@@H]3[C@@H](O[C@@H]3O[C@H](CO)[C@@H](O)[C@H](O)[C@H]3O)C[C@]12C	> 10	> 10	8.5	> 10	> 10	> 10	–	–
C=C(CCC=C(C)C)[C@H]1CC[C@]2(C)[C@@H]1[C@H](O)C[C@@H]1[C@@]3(C)CC[C@H](O[C@@H]4O[C@H](CO)[C@@H](O)[C@H](O)[C@H]4O)C(C)(C)[C@@H]3CC[C@]12C	> 10	> 10	8.9	> 10	> 10	> 10	–	–
CC(=O)OC[C@H]1O[C@@H](O[C@H]2[C@H](O[C@H]3CC[C@]4(C)[C@H]5C[C@@H](O)[C@@H]6[C@@H]([C@@](C)(O)CCC=C(C)C)CC[C@@]6(C)[C@]5(C)CC[C@H]4C3(C)C)O[C@H](CO)[C@@H](O)[C@@H]2O)[C@H](O)[C@@H](O)[C@@H]1O	> 10	> 10	9.3	> 10	> 10	> 10	–	–
CC(=O)OC[C@H]1O[C@@H](O[C@H]2[C@H](O[C@H]3CC[C@]4(C)[C@H]5C[C@@H](O)[C@@H]6[C@@H]([C@](C)(O)CCC=C(C)C)CC[C@@]6(C)[C@]5(C)CC[C@H]4C3(C)C)O[C@H](CO)[C@@H](O)[C@@H]2O)[C@H](O)[C@@H](O)[C@@H]1O	> 10	> 10	13.4	> 10	> 10	> 10	–	–
CC(C)(O)CCC[C@@](C)(O)[C@H]1CC[C@]2(C)[C@@H]1[C@H](O)C[C@@H]1[C@@]3(C)CC[C@H](O)C(C)(C)[C@@H]3[C@@H](O[C@@H]3O[C@H](CO)[C@@H](O)[C@H](O)[C@H]3O)C[C@]12C	> 10	> 10	8.6	> 10	> 10	> 10	–	–
C=C(CCCC(C)(C)O)[C@H]1CC[C@]2(C)[C@@H]1[C@H](O)C[C@@H]1[C@@]3(C)CC[C@H](O)C(C)(C)[C@@H]3[C@@H](O[C@@H]3O[C@H](CO)[C@@H](O)[C@H](O)[C@H]3O)C[C@]12C	> 10	> 10	8.3	> 10	> 10	> 10	–	–
CC(C)=CCC[C@](C)(O)[C@H]1CC[C@]2(C)[C@@H]1[C@H](O)C[C@@H]1[C@@]3(C)CC[C@H](O[C@@H]4O[C@H](CO)[C@@H](O)[C@H](O)[C@H]4O[C@@H]4O[C@H](CO)[C@@H](O)[C@H](O)[C@H]4O[C@@H]4OC[C@@H](O)[C@H](O)[C@H]4O)C(C)(C)[C@@H]3CC[C@]12C	–	–	–	–	–	–	16.5	19.4
